Hits are enriched below; roughly 2.3% of the tested compounds scored in any of these assays.
LMPTP inh = LMPTP (human) inhibition; inhibition, % at 20 µM; recombinant LMPTP-A, OMFP fluorogenic substrate, fluorescence intensity; hit rate 0.22% among 360,000; P24666;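 active = compounds that cut the enzyme signal by at least half of the control window in the single-dose screen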;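 note: plate controls were DMSO wells with enzyme plus substrate for no effect and substrate without enzyme for full effect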
Target sequence (P24666 whole entry, looked up): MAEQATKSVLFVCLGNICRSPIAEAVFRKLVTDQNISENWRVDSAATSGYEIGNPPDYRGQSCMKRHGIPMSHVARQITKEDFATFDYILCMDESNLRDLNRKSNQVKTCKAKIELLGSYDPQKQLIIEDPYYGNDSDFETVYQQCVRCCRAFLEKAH
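Test system – LMPTP-A phosphatase enzyme · Quantity – 0.625 nM LMPTP-A final · Reagent – OMFP substrate, 400 µM final · Dosing – one test concentration per compound, 20 µM, with 3% DMSO overall · Timing – 50 min enzyme reaction at room temperature, protected from light · Detection – fluorescence intensity · Controls – substrate-only low control, DMSO enzyme-plus-substrate high control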
Rpn11 inh = Rpn11 (human) deubiquitinase inhibition; inhibition, % at 20 µM; human 26S proteasome, Ub4-pepOG fluorescence polarization; 20S core pre-blocked with epoxomicin; hit rate 0.59% among 360,000; O00487;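 active = inhibition at 20 µM, scaled to each plate's controls, above about 33%, limit read from the data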
Target sequence (O00487 whole entry, looked up): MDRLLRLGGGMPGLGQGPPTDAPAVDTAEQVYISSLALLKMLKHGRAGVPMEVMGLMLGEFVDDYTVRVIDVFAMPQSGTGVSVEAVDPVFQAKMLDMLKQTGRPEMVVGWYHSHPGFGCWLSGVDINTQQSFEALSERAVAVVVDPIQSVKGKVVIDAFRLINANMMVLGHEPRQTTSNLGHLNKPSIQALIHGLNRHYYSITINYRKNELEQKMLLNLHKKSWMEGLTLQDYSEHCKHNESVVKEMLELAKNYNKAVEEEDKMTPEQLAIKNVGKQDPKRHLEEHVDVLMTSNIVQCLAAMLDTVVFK
Scp-1 inhibitor = blocks human Scp-1 phosphatase activity | AID 493091 | Recombinant Scp1, phosphopeptide, malachite green phosphate absorbance | hit rate 0.88% among 340,000 | inhibition, % at 20 µM | Q9GZU7;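 active = inhibition above about 50% at 20 µM, limit read from the data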;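 note: plate controls were DMSO wells with enzyme for no effect and wells lacking enzyme for full effect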
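System: SCP-1 catalytic domain; Reagent: Phospho 17-mer peptide substrate; Doses: one concentration, 20 µM, with 1.0% DMSO; Incubation: 45 min room-temperature reaction, 5 min colour, 30 min stabiliser; Signal: Phosphate-binding colour reagent, absorbance read at 630 nm.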
STEP inh = STEP (human) phosphatase inhibition; P54829; recombinant STEP, OMFP fluorogenic substrate, fluorescence; inhibition, % at 20 µM; hit rate 0.25% among 360,000; AID 588621;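 active = inhibition at 20 µM, scaled per plate between control wells, above about 37%, limit read from the data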;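 note: 0% = DMSO with enzyme and substrate and 100% = substrate only without enzyme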
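medium = Bis-Tris buffer pH 6.0, 2.5 mM DTT, 0.005% Tween 20 | test system = STEP (striatal-enriched tyrosine phosphatase) enzyme, cell-free | measure = normalized % inhibition | compound dosing = 20 µM, 1% DMSO | also added = 25 µM OMFP | schedule = reaction 20 min, ambient temperature | measured by = fluorescence read at 480 nm ex / 540 nm em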
DNMT1 inh = DNMT1 (human) enzyme inhibition; P26358; DNMT1 molecular beacon, Hinp1I cleavage, fluorescence; inhibition (reported as % activation of signal), % at 10 µM; hit rate 0.83% among 360,000; in the data active = inhibition above about 50%
SUMO1-SIM PPI = alters human SUMO1 binding to SIM partners. P63165. SUMO1 binding to a labelled peptide, TR-FRET, 1 h. inhibition, % at 20 µM. hit rate 0.33% among 360,000. AID 602429; in the data active = inhibition above about 37%
Target sequence (P63165 whole entry, looked up): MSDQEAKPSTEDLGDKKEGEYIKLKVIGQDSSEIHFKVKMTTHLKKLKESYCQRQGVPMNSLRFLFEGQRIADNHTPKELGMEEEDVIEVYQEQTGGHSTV
Scp1 confirm = confirmation of human Scp-1 phosphatase inhibitors; inhibition, % at 20 µM; recombinant SCP-1 catalytic domain, phosphate release, malachite green absorbance; shares compounds with Scp-1 inhibitor; hit rate 61% among 2,500;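 note: plate controls were DMSO with enzyme for no effect and buffer wells lacking enzyme for full effect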
MG interference = counter-screen for Scp-1 inhibitors: colorimetric interference. shares compounds with Scp-1 inhibitor. Colorimetric interference counterscreen, malachite green absorbance 630 nm. apparent inhibition (interference), % at 20 µM. 2,500 tested, under 10 active;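 note: compounds added after enzyme reaction finished so only phosphate colour detection is probed; plate controls were DMSO wells with completed Scp-1 reaction for no effect and substrate wells lacking enzyme for full effect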
Scp1 DSF = binds human Scp-1, shifting its melting temperature | shares compounds with Scp-1 inhibitor | Recombinant SCP1, Sypro Orange thermal shift Tm | thermal shift relative to vanadate control, % at 40 µM | hit rate 25% among 1,500 | AID 540329;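 active = substances whose mean melting-temperature shift, as a percentage of the reference inhibitor's shift, reaches about 5.3%, limit read from the data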;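 note: 0% = Tm of DMSO wells and 100% = Tm with sodium orthovanadate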
DNMT1 interf DR = beacon fluorescence artifact, dose response counter-screen; 200 tested, under 10 active; molecular beacon fluorescence, spectral interference counter-screen; shares compounds with DNMT1 inh; IC50, µM; call rule not given here
DNMT1 confirm = DNMT1 inhibition confirmation, single concentration | shares compounds with DNMT1 inh | DNMT1 molecular beacon HinP1I cleavage, fluorescence | inhibition, % at 10 µM | hit rate 8% among 2,300;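 active = average inhibition of at least 30% in the single-concentration confirmation test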
Beacon interf = beacon fluorescence artifact counter-screen | shares compounds with DNMT1 inh | DNMT1 molecular beacon spectral interference counterscreen, fluorescence 485/520 | activation (fluorescence interference), % at 10 µM | hit rate 1% among 2,300 | AID 602387;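 active = activation of at least 30% at 10 µM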;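 note: DNMT1 catalytic domain with a HinP1I cleavage step and a FAM/dabcyl DNA beacon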
* hit, by the source's call; . = not tested or not shown.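 Rule for the calls, unless noted: active = inhibition of at least 30% at 20 µM; inactive = the rest.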

SMILES | LMPTP inh | Rpn11 inh | Scp-1 inhibitor | STEP inh | DNMT1 inh | SUMO1-SIM PPI | Scp1 confirm | MG interference | Scp1 DSF | DNMT1 confirm | Beacon interf | others
Cc1nc2c(c(=O)n1CCC1=CCCCC1)c1nc3ccccc3nc1n2/N=C/c1ccco1 | 32 | -18 | 58* | 4 | 76* | 26 | 41* | -9 | 6.1* | 1 | -1
CC1=NOC(=O)/C1=C\c1ccc(-c2ccc(Cl)c(C(=O)O)c2)o1 | 4 | -5 | 67* | 34 | 82* | 18 | 58* | -18 | 2 | 9 | 0
CN(CC(=O)Nc1ccccc1Cl)C(=O)COC(=O)c1ccccc1[N+](=O)[O-] | -1 | -7 | 2 | -2 | 3 | -18 | . | . | . | . | .
COC(=O)c1cc(C)sc1NC(=O)CSc1ncccn1 | 1 | 10 | -5 | 1 | -1 | -4 | . | . | . | . | .
COC(=O)c1ccccc1NC(=O)c1cc[n+](C)cc1 | -2 | -6 | 51* | -3 | 0 | -34 | -12 | -22 | . | . | .
O=C1Nc2ccccc2SC(c2ccccc2)C1O (stereo unspecified) | 20 | -10 | 74* | -3 | 99* | 5 | 64* | -18 | 6.6* | 14 | -1
CCC(=O)N1c2ccccc2-c2nnc(SC)nc2OC1c1ccc(N(C)C)cc1 (stereo unspecified) | -1 | 0 | -2 | 2 | -3 | -19 | . | . | . | . | .
CC(=O)OCC1=C(C(=O)O)N2C(=O)C(NC(=O)c3ccc(COc4cccc(Cl)c4Cl)o3)C2SC1 (stereo unspecified) | 9 | 5 | 53* | 2 | 88* | 15 | 66* | -15 | 4 | 41* | 4 | DNMT1 interf DR=>99
C=C(C)C(=O)Nc1cccc(C2=NOC3(C2)C[C@H](C(N)=O)N(C(=O)COc2ccc(Cl)cc2)C3)c1 (stereo partly specified) | 1 | 3 | 72* | 5 | 98* | 104* | 75* | 2 | -8 | 64* | -2 | DNMT1 interf DR=>99
C/C(=N\NC(=O)c1nnn(-c2nonc2N)c1-c1ccccc1)c1ccco1 | 0 | -4 | -5 | -1 | -3 | -6 | . | . | . | . | .
N#C/C(=N\Nc1cccc(C(F)(F)F)c1)C(=O)c1csc(-c2cccnc2)n1 | 1 | -1 | 5 | -3 | -2 | 18 | . | . | . | . | .
Cc1cn(CC(=O)N[C@H](C)c2cccc3ccccc23)c(=O)[nH]c1=O | -2 | 2 | 0 | -2 | 1 | 0 | -21 | -20 | . | . | .
CCCCCCOc1ccc(-c2ccc(C#N)cn2)cc1 | 3 | 3 | 3 | -1 | -3 | 1 | . | . | . | . | .
CC(=O)N1CCc2cc(Br)cc(S(=O)(=O)NCCCN(C)Cc3ccccc3)c21 | -3 | 0 | 1 | -1 | 1 | -3 | . | . | . | . | .
C=C(C)C(=O)Nc1cccc(C2=NOC3(C2)C[C@@H](C(N)=O)N(C(=O)C2(C)CC2)C3)c1 (stereo partly specified) | 0 | -3 | 75* | 13 | 106* | 91* | 60* | -16 | -5 | 103* | 4 | DNMT1 interf DR=>99
COc1cccc(C(=O)Nc2ccc3c(c2)C(=O)c2ccccc2C3=O)c1 | 33 | -11 | 75* | 60* | 74* | 4 | 64* | -10 | 5.4* | 8 | -1
Cc1ccc(NC(=O)CSc2ccc3c(c2)OCCO3)nc1 | -11 | 5 | -6 | 0 | 0 | -9 | . | . | . | . | .
O=C(NC1CCCCCC1)C(=S)NCc1ccccc1 | 2 | -5 | -12 | 1 | 0 | 3 | . | . | . | . | .
COC(=O)CSc1ncnc2c1sc1nc(N3CCOCC3)c3c(c12)CCCC3 | 2 | -6 | -10 | 4 | -5 | -44 | . | . | . | . | .
COc1ccc(/C=C2/SC(=S)N(NS(=O)(=O)c3ccccc3)C2=O)cc1 | 0 | -10 | -5 | 2 | 2 | -13 | . | . | . | . | .
CC(C)(CC(=O)O)CC(=O)Nc1cc(C(F)(F)F)cc(C(F)(F)F)c1 | -1 | 8 | -3 | -2 | -2 | 2 | . | . | . | . | .
CC(=O)NC(Cc1ccc(C)cc1)C(=O)NC1CCN(S(=O)(=O)c2ccccc2)CC1 (stereo unspecified) | -2 | 4 | -12 | 1 | 0 | 3 | . | . | . | . | .
CCC(CC)C(=O)c1c[nH]c(C(=O)NCc2ccco2)c1 | -1 | 1 | -25 | -1 | 1 | -2 | . | . | . | . | .
COc1ccc2[nH]c(=O)c(-c3noc(-c4ccccc4)n3)cc2c1 | 22 | . | 82* | 39 | 6 | 65* | 60* | -9 | -35 | . | .
C#Cc1ccc([C@@H]2C=C(C(=O)O)O[C@H](OCC)[C@H]2CCCO)cc1 | -1 | 0 | 53* | 12 | 52* | 30 | 47* | -17 | -13 | 3 | 0
SMILES | LMPTP inh | Rpn11 inh | Scp-1 inhibitor | STEP inh | DNMT1 inh | SUMO1-SIM PPI | Scp1 confirm | MG interference | Scp1 DSF | DNMT1 confirm | Beacon interf | others
O=P(c1ccccc1)(c1ccccc1)c1cc(S(=O)(=O)O)ccc1O | 29 | -4 | 88* | 98* | 83* | 15 | 60* | -13 | -18 | 3 | -1
O=C(/C=C/c1ccco1)OCC(=O)N1CCCCC1 | 15 | -11 | 96* | 41* | 50* | -14 | 51* | -20 | -8 | -1 | 0
Cc1cc(Cl)ccc1NC(=O)CCC(=O)N/N=C/c1cc([N+](=O)[O-])ccc1O | 35 | 2 | 55* | 0 | -2 | -12 | 66* | -2 | 0 | . | .
COc1ccc(C(N)c2csc(Nc3nncc4ccccc34)n2)cc1 (stereo unspecified) | 1 | 7 | . | 5 | -6 | -41 | . | . | . | . | .
O=C(Nc1ccc2oc(-c3ccncc3)nc2c1)c1ccc2c(c1)OCCO2 | 34 | 31 | 100* | 15 | 4 | 34 | -11 | -14 | . | . | .
COc1ccc(-c2csc(NC(=O)c3ccoc3C)n2)cc1 | 2 | 0 | -4 | -2 | -1 | 1 | . | . | . | . | .
COC(=O)C1=COC(OC2OC(CO)C(O)C(O)C2O)C2C1C=CC2(O)CO (stereo unspecified) | 6 | -22 | 58* | 14 | 90* | 19 | 34* | -11 | -6 | 3 | -1
CN1C(=O)/C(=C/c2ccccc2OCc2ccc(C(=O)O)cc2)NC1=S | 1 | 2 | -2 | 2 | -2 | -8 | . | . | . | . | .
C=C(C)[C@@H]1CC=C(CN2CCC(CCOC)(C(=O)OCC)CC2)CC1 | 3 | 3 | -3 | -1 | 0 | -5 | . | . | . | . | .

Source: PubChem
